Results as given in ChEMBL document CHEMBL3272118, “Structure and tumor-promoting activity of analogues of anthralin (1,8-dihydroxy-9-anthrone)” (J Med Chem, 1978).

Assays:
Mus musculus [1] = assay: Tumor promoting activity in ICR/Ha Swiss mouse at 80 ug administered three times a week measured for 521 days; type: ADME, organism-based; conditions: in vivo, 12504 h
Mus musculus [2] = assay: Toxicity in ICR/Ha Swiss mouse assessed as median survival time at 80 ug administered three times a week; type: organism-based; conditions: in vivo
Mus musculus [3] = assay: Tumor promoting activity in ICR/Ha Swiss mouse at 124 ug administered three times a week measured for 370 days; type: ADME, organism-based; conditions: in vivo, 8880 h
Procedure, shortened: (§1)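 Two-stage carcinogenesis on clipped backs of female ICR/Ha Swiss mice (8 weeks, ectromelia-vaccinated): one subcarcinogenic topical dose of 7,12-dimethylbenz[a]anthracene, then repeated skin application of test agent, dosed equimolar to anthralin except where toxicity required lower, for 370 days. Tumors >1 mm persisting ≥30 days counted; carcinomas confirmed histologically at autopsy.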

Mus musculus [4] = assay: Tumor promoting activity in ICR/Ha Swiss mouse at 80 ug administered three times a week measured for 370 days; type: ADME, organism-based; conditions: in vivo, 8880 h; procedure, shortened: as §1
Mus musculus [5] = assay: Tumor promoting activity in ICR/Ha Swiss mouse at 85 ug administered three times a week measured for 370 days; type: ADME, organism-based; conditions: in vivo, 8880 h; procedure, shortened: as §1
Mus musculus [6] = assay: Tumor promoting activity in ICR/Ha Swiss mouse at 76 ug administered three times a week measured for 370 days; type: ADME, organism-based; conditions: in vivo, 8880 h; procedure, shortened: as §1
Mus musculus [7] = assay: Tumor promoting activity in ICR/Ha Swiss mouse at 228 ug administered three times a week measured for 370 days; type: ADME, organism-based; conditions: in vivo, 8880 h; procedure, shortened: as §1
Mus musculus [8] = assay: Toxicity in ICR/Ha Swiss mouse assessed as median survival time at 300 ug administered three times a week; type: organism-based; conditions: in vivo
Procedure, shortened: (§2)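 Female ICR/Ha Swiss mice, 8 weeks old, vaccinated against ectromelia, backs clipped. Repeated skin application after a single subcarcinogenic dose of 7,12-dimethylbenz[a]anthracene. Groups of twenty mice; test ran 521 days; median survival time recorded. Tumors >1 mm persisting ≥30 days counted; autopsy with histological confirmation.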

Mus musculus [9] = assay: Tumor promoting activity in ICR/Ha Swiss mouse at 300 ug administered three times a week measured for 521 days; type: ADME, organism-based; conditions: in vivo, 12504 h; procedure, shortened: as §2
Mus musculus [10] = assay: Tumor promoting activity in ICR/Ha Swiss mouse at 75 ug administered three times a week measured for 370 days; type: ADME, organism-based; conditions: in vivo, 8880 h; procedure, shortened: as §1
Mus musculus [11] = assay: Tumor promoting activity in ICR/Ha Swiss mouse at 136 ug administered three times a week measured for 370 days; type: ADME, organism-based; conditions: in vivo, 8880 h; procedure, shortened: as §1
Mus musculus [12] = assay: Tumor promoting activity in ICR/Ha Swiss mouse at 15 ug administered three times a week measured for 370 days; type: ADME, organism-based; conditions: in vivo, 8880 h; procedure, shortened: as §1
[13] = Metal chelating activity of the compound assessed as metal-compound complex formation using copper; type: physicochemical
Procedure, shortened: (§3)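 Chelates prepared by adding 0.5 molar equiv of metal acetate in anhydrous ethanol to the ligand (2.0 mmol) dissolved in warm anhydrous ethanol. Metal:ligand ratio in dimethyl sulfoxide by Job's continuous variation: ligand (DHAQ 1.0×10^-4 M or anthralin 2.0×10^-4 M) and equimolar metal acetate mixed in nine solutions at ligand mole fractions 0.1–0.9, spectra recorded 400–650 nm.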

[14] = Metal chelating activity of the compound assessed as stability constant of metal chelate at 2 to 9 x 10^-5 M using Mg2+; type: physicochemical
Procedure, shortened: (§4)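 Stability constants by the Rossotti and Rossotti spectrophotometric method in dimethyl sulfoxide: eight solutions of anthralin from 2.0×10^-5 to 9.0×10^-5 M with metal acetate at matching concentrations, spectra read 400–650 nm at 25 °C.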

[15] = Metal chelating activity of the compound assessed as stability constant of metal chelate at 2 to 9 x 10^-5 M using Mn2+; type: physicochemical; procedure, shortened: as §4
[16] = Metal chelating activity of the compound assessed as stability constant of metal chelate at 2 to 9 x 10^-5 M using copper; type: physicochemical; procedure, shortened: as §4
[17] = Metal chelating activity of the compound assessed as stability constant of metal chelate at 2 to 9 x 10^-5 M using Ca2+; type: physicochemical; procedure, shortened: as §4
[18] = Metal chelating activity of the compound assessed as stability constant of metal chelate at 2 to 9 x 10^-5 M using Zn2+; type: physicochemical; procedure, shortened: as §4
[19] = Metal chelating activity of the compound assessed as metal-compound complex formation using Mn2+; type: physicochemical; procedure, shortened: as §3
[20] = Metal chelating activity of the compound assessed as stability constant of metal chelate at 1 to 4.5 x 10^-5 M using Mg2+; type: physicochemical
Procedure, shortened: (§5)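 Spectrophotometric method of Rossotti and Rossotti in dimethyl sulfoxide: eight solutions of DHAQ from 1.0×10^-5 to 4.5×10^-5 M with metal acetate at the same concentrations, absorption spectra recorded 400–650 nm at 25 °C, stability constants calculated from these.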

[21] = Metal chelating activity of the compound assessed as stability constant of metal chelate at 1 to 4.5 x 10^-5 M using Ca2+; type: physicochemical; procedure, shortened: as §5
[22] = Metal chelating activity of the compound assessed as metal-compound complex formation using Mg2+; type: physicochemical; procedure, shortened: as §3
[23] = Metal chelating activity of the compound assessed as stability constant of metal chelate at 1 to 4.5 x 10^-5 M using Mn2+; type: physicochemical; procedure, shortened: as §5
[24] = Metal chelating activity of the compound assessed as stability constant of metal chelate at 1 to 4.5 x 10^-5 M using Zn2+; type: physicochemical; procedure, shortened: as §5
[25] = Metal chelating activity of the compound assessed as stability constant of metal chelate at 1 to 4.5 x 10^-5 M using copper; type: physicochemical; procedure, shortened: as §5
[26] = Metal chelating activity of the compound assessed as metal-compound complex formation using Ca2+; type: physicochemical; procedure, shortened: as §3
[27] = Metal chelating activity of the compound assessed as metal-compound complex formation using zinc; type: physicochemical; procedure, shortened: as §3
Mus musculus [28] = assay: Tumor promoting activity in ICR/Ha Swiss mouse at 62 ug administered three times a week measured for 370 days; type: ADME, organism-based; conditions: in vivo, 8880 h
Procedure, shortened: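 Female ICR/Ha Swiss mice, ectromelia-vaccinated, started at 8 weeks, backs clipped the day before treatment. Single subcarcinogenic topical dose of 7,12-dimethylbenz[a]anthracene, then repeated skin applications at doses equimolar to the positive-control promoter, over 370 days. Tumors >1 mm persisting ≥30 days were counted cumulatively and confirmed on H&E histology at autopsy. Controls received test compound alone or no treatment.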

For `O=C1c2ccccc2Cc2cccc(O)c21`, the Activity (Mus musculus [1]) was “Toxic” and the MST (Mus musculus [2]) was 391 days.
With `CC(=O)Oc1cccc2c1C(=O)c1c(cccc1OC(C)=O)C2` the Activity (Mus musculus [3]) was “Toxic”.
With `O=C1c2ccccc2Cc2ccc(O)c(O)c21` the Activity (Mus musculus [4]) was “Non-toxic”.
For `O=C1c2c(O)cccc2C(O)c2cccc(O)c21`, the Activity (Mus musculus [5]) was “Non-toxic”.
In the case of `CC(=O)Oc1cccc2c1C(=O)C=CC2=O`, the Activity (Mus musculus [6]) is reported as “Toxic”.
In the case of `CCCCCCCCCCCCCC(=O)Oc1cccc2c1C(=O)c1c(cccc1OC(=O)CCCCCCCCCCCCC)C2`, the Activity (Mus musculus [7]) is reported as “Non-toxic”.
With `CCCCCCCCCCCCCC(=O)C1c2cccc(O)c2C(=O)c2c(O)cccc21` the MST (Mus musculus [8]) was 423 days and the Activity (Mus musculus [9]) was “Toxic”.
With `O=C1c2ccccc2Cc2cc(O)c(O)cc21` the Activity (Mus musculus [4]) was “Non-toxic”.
For `Oc1cc2cc3ccccc3cc2cc1O`, the Activity (Mus musculus [10]) was “Non-toxic”.
For `Oc1cccc2cc3ccccc3cc12`, the Activity (Mus musculus [1]) was “Toxic” and the MST (Mus musculus [2]) was 474 days.
In the case of `Oc1cccc2cc3cccc(O)c3cc12`, the Activity (Mus musculus [10]) is reported as “Non-toxic”.
In the case of `O=C1CCCc2cc3cccc(O)c3c(O)c21`, the Activity (Mus musculus [4]) is reported as “Non-toxic”.
With `Oc1cccc2c1Cc1c(O)cccc1C2` the Activity (Mus musculus [4]) was “Non-toxic”.
For `CCCCCCCCCCCCCC(=O)Oc1cccc2c1C(=O)C=CC2=O`, the Activity (Mus musculus [11]) was “Non-toxic”.
In the case of `CC(=O)C1c2cccc(O)c2C(=O)c2c(O)cccc21`, the Activity (Mus musculus [12]) is reported as “Toxic”.
In the case of `O=C(c1ccccc1O)c1ccccc1O` [2,2'-DIHYDROXYBENZPHENONE], the Activity (Mus musculus [10]) is reported as “Non-toxic”.
In the case of `O=C1c2c(O)cccc2Cc2cccc(O)c21` [ANTHRALIN], the Activity [13] is reported as “Active”, the “log K” value [14] is reported as 9.16 and the “log K” value [15] is reported as 9.19. The “log K” value [16] was 9.56, the “log K” value [17] was 9.06 and the “log K” value [18] was 9.23.
For `O=C1c2cccc(O)c2C(=O)c2c(O)cccc21` [DANTHRON], the Activity [13] was “Active”, the Activity [19] was “Active” and the “log K” value [20] was 5.53. For the same compound, the “log K” value [21] was 10.03, the Activity [22] was “Active” and the “log K” value [23] was 5.58. The “log K” value [24] was 5.62, the “log K” value [25] was 5.77 and the Activity [26] was “Active”. The Activity [27] was “Active”.
In the case of `O=C1C=CC(=O)c2c(O)cccc21` [JUGLONE], the Activity (Mus musculus [28]) is reported as “Toxic”.
